{"data": "Results collected from several papers", "target": "Mitogen-activated protein kinase 10 (MAPK10, Homo sapiens, UniProt P53779)", "note": "Each line is one published result; the experiments were not run side by side."}
{"Structure (SMILES)": "COc1cc(Nc2cnc(C#N)c(O[C@H](C)CN(C)C)n2)ncc1-c1cnn(C)c1", "test": "enzyme activity, inhibitor, radiometric", "setting": "1 µM", "quantity": "remaining activity", "value": "113%"}
{"Structure (SMILES)": "Cc1sc(C(=O)NC2COC2)cc1-n1cc(NC(=O)Nc2c(F)cccc2Cl)cn1", "test": "enzyme activity, inhibitor", "setting": "10 µM", "quantity": "remaining activity", "value": "10.5%"}
{"Structure (SMILES)": "CC/C(=N\\NC(=O)NCc1cccc(O)c1)c1ccc(O)c(C)c1O", "test": "enzyme activity, inhibitor", "setting": "0.1 µM", "quantity": "inhibition", "value": "-5%"}
{"Structure (SMILES)": "CS(=O)(=O)c1cc(C2(NC(=O)c3cncc4c3cnn4-c3ccc(F)cc3)CC2)ccn1", "test": "cell-free assay, competition with immobilised ligand", "setting": "1 µM", "quantity": "remaining binding", "value": "100%"}
{"Structure (SMILES)": "CCOc1cc(-c2nncn2C)ccc1Nc1ncc2cc(C)nc(NCC(C)(C)C)c2n1", "test": "enzyme activity, inhibitor, FRET", "setting": "1 µM", "quantity": "inhibition", "value": "80%"}
{"Structure (SMILES)": "CC(C)(C)c1nc(-c2cccc(NS(=O)(=O)c3c(F)cccc3F)c2F)c(-c2ccnc(N)n2)s1", "test": "enzyme activity, inhibitor, radiometric", "setting": "1 µM", "quantity": "remaining activity", "value": "118%"}
{"Structure (SMILES)": "COc1cc2ncnc(Nc3ccc(Oc4ccccc4)cc3C)c2cc1OC", "test": "enzyme activity, inhibitor", "setting": "1 µM", "quantity": "inhibition", "value": "5%"}
{"Structure (SMILES)": "COc1cc(-c2cc(-c3ccc(N4CCNCC4)cc3)cnc2C)cc(OC)c1OC", "test": "enzyme activity, inhibitor", "setting": "0.1 µM", "quantity": "inhibition", "value": "1%"}
{"Structure (SMILES)": "Nc1ncnc2occ(-c3ccc(NC(=O)Nc4cc(C(F)(F)F)ccc4F)cc3)c12", "test": "cell-free assay, inhibitor", "setting": "20 µM", "quantity": "remaining signal", "value": "1.3%"}
{"Structure (SMILES)": "CC(C)(O)[C@H]1CC[C@H](Nc2ccc3ncc(-c4cccc(C(F)(F)F)c4)n3n2)CC1", "test": "enzyme activity, inhibitor", "setting": "1 µM", "quantity": "remaining activity", "value": "107%"}
{"Structure (SMILES)": "CC1=C(C#N)C(c2ccc3c(c2)c(NC(=O)c2ccccc2C)nn3C)C(C#N)=C(C)N1", "test": "cell-free assay, competition with immobilised ligand", "setting": "1 µM", "quantity": "remaining binding", "value": "100%"}
{"Structure (SMILES)": "Oc1cccc(-c2nc(N3CCOCC3)c3oc4ncccc4c3n2)c1", "test": "enzyme activity, inhibitor", "setting": "10 µM", "quantity": "remaining activity", "value": "101%"}
{"Structure (SMILES)": "Clc1ccc(Nc2nnc(Cc3ccncc3)c3ccccc23)cc1", "test": "cell-free assay", "setting": "0.5 µM", "quantity": "remaining signal", "value": "116%"}
{"Structure (SMILES)": "CNC(=O)Nc1ccc2c(c1)CC[C@@]21OC(=O)N(CC(=O)N(Cc2ccc(F)cc2)[C@@H](C)C(F)(F)F)C1=O", "test": "cell-free assay, competition with immobilised ligand", "setting": "1 µM", "quantity": "remaining binding", "value": "73%"}
{"Structure (SMILES)": "O=C1Nc2ccc(Cl)cc2C1=Cc1cc(Cl)c(O)c(Cl)c1", "test": "cell-free assay", "setting": "0.5 µM", "quantity": "remaining signal", "value": "98.8%"}
{"Structure (SMILES)": "Nc1ncnc2c1ncn2[C@@H]1O[C@H](COP(=O)(O)OP(=O)(O)OP(=O)(O)O)[C@@H](O)[C@H]1O", "test": "thermal stability, DSF", "setting": "200 µM", "quantity": "ΔTm", "value": "2.73 °C"}
{"Structure (SMILES)": "CCC(=O)N[C@@H]1CC[C@H](C(=O)N(C)c2ccc(-c3nc4ccccc4o3)cc2)C1", "test": "cell-free assay, competition with immobilised ligand", "setting": "1 µM", "quantity": "remaining binding", "value": "100%"}
{"Structure (SMILES)": "FC(F)(F)Oc1cccc(-c2cnc3ccc(-c4ccncc4)nn23)c1", "test": "enzyme activity, inhibitor, radiometric", "setting": "5 µM", "quantity": "activity vs control", "value": "81%"}
{"Structure (SMILES)": "Cc1c(NC(=O)c2cc(C(N)=O)nc3cc(F)ccc23)c(C(F)(F)F)nn1Cc1ccc(C(C)(C)C)cc1", "test": "cell-free assay, competition with immobilised ligand", "setting": "1 µM", "quantity": "remaining binding", "value": "100%"}
{"Structure (SMILES)": "Cc1ccc(NC(=O)c2ccc(C)c(C(F)(F)F)c2)cc1C#Cc1nn(C2CCC(O)CC2)c2ncnc(N)c12 (stereo not drawn)", "test": "cell-free assay", "setting": "10 µM", "quantity": "remaining signal", "value": "40%"}
{"Structure (SMILES)": "O=C(NC[C@@H]1[C@H]2CN(C(=O)OCc3cc(C(F)(F)F)cc(C(F)(F)F)c3)C[C@@H]12)c1ccc2[nH]nnc2c1", "test": "cell-free assay, competition with immobilised ligand", "setting": "1 µM", "quantity": "remaining binding", "value": "90%"}
{"Structure (SMILES)": "Cc1cnc(NC2CCOCC2)nc1-n1cnc(C(=O)NC(CN)c2cc(F)cc(Cl)c2)c1 (stereo not drawn)", "test": "enzyme activity, inhibitor, radiometric", "setting": "1 µM", "quantity": "remaining activity", "value": "55%"}
{"Structure (SMILES)": "CNC(=O)c1cc(Oc2ccc(NC(=O)Nc3ccc(Cl)c(C(F)(F)F)c3)cc2)ccn1", "test": "enzyme activity, inhibitor", "setting": "0.3 µM", "quantity": "inhibition", "value": "9%"}
{"Structure (SMILES)": "c1ccc(N2CCN(Cc3nc4ccccc4[nH]3)CC2)nc1", "test": "binding, competition with immobilised ligand", "setting": "1 µM", "quantity": "remaining binding", "value": "100%"}
